Data from ChEMBL document CHEMBL2424641, “Synthesis and evaluation of novel radioligands for positron emission tomography imaging of the orexin-2 receptor” (J Med Chem, 2013).
Activity calls are given as the source filed them. The calls are words filed in the database; no cut-off is given here.

Tests used:
LLC-PK1 = assay: Flux ratio of permeability from apical to basolateral to basolateral to apical side in pig LLC-PK1 cells after 2 hrs; assay type: ADME, cell-based, Sus scrofa; settings: llc-pk1, 2 h
In short: (§1)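 LLC-PK1 and LLC-MDR1 monolayers, 5 days post-seeding, preincubated 2 h at 37 °C in HBSS/10 mM HEPES. Compound added apically or basally, 2 h at 37 °C; opposite side assayed by LC-MS. Papp = Q/t/C0/A; FR = Papp(b→a)/Papp(a→b); corrected FR = FR(LLC-MDR1)/FR(LLC-PK1).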

[1] = molecular target: T1, Orexin receptor type 2 (Rattus norvegicus) (UniProt P56719); assay: Binding affinity to OX2 receptor in coronal rat hypothalamus at 2 nM by autoradiography; settings: tested as the 11C-labelled form
T1 sequence (whole entry): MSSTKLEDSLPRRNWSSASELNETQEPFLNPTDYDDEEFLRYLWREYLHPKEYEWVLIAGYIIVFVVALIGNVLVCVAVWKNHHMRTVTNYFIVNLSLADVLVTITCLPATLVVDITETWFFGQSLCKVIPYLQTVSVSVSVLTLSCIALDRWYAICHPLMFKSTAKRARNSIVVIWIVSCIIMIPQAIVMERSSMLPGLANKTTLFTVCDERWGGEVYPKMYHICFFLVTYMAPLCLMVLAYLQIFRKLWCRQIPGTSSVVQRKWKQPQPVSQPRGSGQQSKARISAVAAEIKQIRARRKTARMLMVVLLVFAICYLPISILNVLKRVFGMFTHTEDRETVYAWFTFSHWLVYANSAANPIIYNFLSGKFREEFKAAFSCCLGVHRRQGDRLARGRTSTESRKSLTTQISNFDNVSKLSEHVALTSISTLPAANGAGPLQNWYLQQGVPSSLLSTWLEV
In short: (§2)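 Rat brain sections (20 μm) preincubated 20 min at rt in 25 mM HEPES pH 7.4 with 5 mM MgCl2 and 1 mM CaCl2, then incubated 60 min at rt with 11C radioligand; nonspecific binding with 10 μM unlabeled compound. Sections washed three times in cold water, dried, exposed to imaging plate 1 h alongside calibrated radioactive standards.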

[2] = Octanol-phosphate buffer partition coefficient, log D of the compound at pH 7.4 by Shake flask method; assay type: physicochemical
In short: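 [11C]-labelled compound (about 200 000 cpm) in n-octanol and 0.1 M PBS pH 7.4, vortexed 3 min at rt and centrifuged; weighed aliquots of each phase γ-counted, with the organic layer repartitioned until stable. log D = log(cpm/g octanol ÷ cpm/g PBS); triplicate.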

[3] = molecular target: T1, Orexin receptor type 2 (Rattus norvegicus); assay: Binding affinity to OX2 receptor in coronal rat brain neocortex layer 6 at 2.5 nM by autoradiography; assay type: tissue-based; settings: tested as the 11C-labelled form; in short: as §2
[4] = Ratio of flux ratio in pig LLC cells expressing MDR1 to flux ratio on pig LLC-PK1 cells; assay type: ADME, cell-based, Sus scrofa; in short: as §1
[5] = molecular target: T2, Orexin/Hypocretin receptor type 1 (Homo sapiens, UniProt O43613); assay: Displacement of [125I]-orexin-A from human OX1 receptor expressed in CHO cells after 30 mins by liquid scintillation counting analysis; assay type: cell-based
T2 sequence (O43613 whole entry): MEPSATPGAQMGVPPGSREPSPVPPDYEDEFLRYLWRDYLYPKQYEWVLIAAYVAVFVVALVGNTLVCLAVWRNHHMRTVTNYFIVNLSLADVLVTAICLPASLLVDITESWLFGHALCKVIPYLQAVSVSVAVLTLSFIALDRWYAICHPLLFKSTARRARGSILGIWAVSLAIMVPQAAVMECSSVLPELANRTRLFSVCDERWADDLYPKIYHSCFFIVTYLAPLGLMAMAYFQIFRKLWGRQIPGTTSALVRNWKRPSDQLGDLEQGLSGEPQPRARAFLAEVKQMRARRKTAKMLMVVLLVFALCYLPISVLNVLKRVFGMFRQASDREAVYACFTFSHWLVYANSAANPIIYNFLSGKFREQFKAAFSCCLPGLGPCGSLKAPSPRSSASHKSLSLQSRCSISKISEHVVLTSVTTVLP
In short: (§3)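 CHO membranes expressing human OX1R or OX2R (5 μg protein) incubated 30 min at rt with compound and [125I]-orexin A (2 nM stock) in HEPES buffer pH 7.5 with MgCl2, CaCl2, BSA. Nonspecific binding with 10 μM orexin A. Wells washed with HEPES/525 mM NaCl and DPM counted. % inhibition from test, control and nonspecific counts; mean of three wells.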

[6] = Flux ratio of permeability from apical to basolateral to basolateral to apical side in pig LLC cells expressing MDR1 after 2 hrs; assay type: ADME, cell-based, Sus scrofa; in short: as §1
[7] = molecular target: T1, Orexin receptor type 2 (Rattus norvegicus); assay: Binding affinity to OX2 receptor in coronal rat neocortex layer 6 at 2 nM by autoradiography; settings: tested as the 11C-labelled form; in short: as §2
Orexin receptor type 2 = molecular target: T3, Orexin receptor type 2 (Homo sapiens, UniProt O43614); assay: Displacement of [125I]-orexin-A from human OX2 receptor expressed in CHO cells after 30 mins by liquid scintillation counting analysis; assay type: cell-based; in short: as §3
T3 sequence (O43614 whole entry): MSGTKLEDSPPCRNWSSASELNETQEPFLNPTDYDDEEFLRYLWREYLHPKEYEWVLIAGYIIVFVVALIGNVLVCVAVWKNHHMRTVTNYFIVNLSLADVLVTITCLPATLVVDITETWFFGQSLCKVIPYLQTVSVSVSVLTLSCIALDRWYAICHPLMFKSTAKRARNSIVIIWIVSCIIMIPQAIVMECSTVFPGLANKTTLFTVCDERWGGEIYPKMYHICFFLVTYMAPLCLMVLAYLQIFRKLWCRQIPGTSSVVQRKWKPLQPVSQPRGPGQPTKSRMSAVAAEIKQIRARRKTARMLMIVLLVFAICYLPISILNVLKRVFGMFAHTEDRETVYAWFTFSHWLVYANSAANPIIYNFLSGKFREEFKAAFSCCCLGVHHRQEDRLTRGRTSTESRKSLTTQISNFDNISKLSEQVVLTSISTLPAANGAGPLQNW

With COc1cc(NC(=O)[C@@H]2C[C@@]2(COc2cnc(C)nc2C)c2cccc(F)c2)ncc1F the Ratio (LLC-PK1) was 1.19, the Activity [1] was “Active” and the logD [2] was 2.93. The Activity [3] was “Active”, the Ratio [4] was 2.06 and the Ki [5] was 3 nM. For the same molecule, the Ratio [6] was 2.45, the Activity [7] was “Active” and the Ki (Orexin receptor type 2) was 2 nM.
COc1ccc([C@]2(COc3cnc(C)nc3C)C[C@H]2C(=O)Nc2ccc(F)cn2)cc1F gave a Ratio (LLC-PK1) of 0.8, a logD [2] of 3.32 and a Ratio [4] of 1.55. For the same molecule, the Ki [5] was 30 nM, the Ratio [6] was 1.24 and the Ki (Orexin receptor type 2) was 7 nM.
